Data set [1] concerns the target T1, Dual specificity tyrosine-phosphorylation-regulated kinase 2 (Homo sapiens, UniProt Q92630).
T1 sequence (Q92630 whole entry): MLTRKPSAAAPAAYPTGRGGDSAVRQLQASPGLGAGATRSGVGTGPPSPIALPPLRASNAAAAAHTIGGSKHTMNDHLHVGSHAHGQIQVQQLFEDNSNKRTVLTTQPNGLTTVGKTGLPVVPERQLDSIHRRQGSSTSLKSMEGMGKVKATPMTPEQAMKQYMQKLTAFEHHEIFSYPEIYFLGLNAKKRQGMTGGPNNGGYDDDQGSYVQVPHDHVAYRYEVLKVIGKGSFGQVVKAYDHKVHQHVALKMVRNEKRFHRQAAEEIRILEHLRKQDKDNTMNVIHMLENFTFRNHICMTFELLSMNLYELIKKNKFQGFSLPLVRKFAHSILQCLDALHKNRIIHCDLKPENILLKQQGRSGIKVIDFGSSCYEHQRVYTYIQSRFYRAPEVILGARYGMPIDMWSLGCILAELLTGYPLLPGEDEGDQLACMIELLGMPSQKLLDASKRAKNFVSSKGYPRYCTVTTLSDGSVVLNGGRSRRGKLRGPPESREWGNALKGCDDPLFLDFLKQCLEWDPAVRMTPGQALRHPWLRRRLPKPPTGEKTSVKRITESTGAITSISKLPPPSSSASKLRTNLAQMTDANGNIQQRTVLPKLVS
Briefly: Inhibition of recombinant human N-terminal GST-tagged DYRK2 expressed in Escherichia coli BL21(DE3) cells using KKISGRLSPIMTEQ-NH2 as substrate incubated for 15 mins in presence of [gamma-32P]ATP. In outline:
(§1)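 Purified recombinant kinase with 100 µM ATP. IC50 values are averages of at least two independent determinations.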

In data set [2] the target is Dual specificity tyrosine-phosphorylation-regulated kinase 1B (Homo sapiens, UniProt Q9Y463). In words: Inhibition of full length recombinant human GST-tagged DYRK1B expressed in insect cells using KKISGRLSPIMTEQ-NH2 as substrate incubated for 15 mins in presence of [gamma-32P]ATP.
Data set [3] has as its target Dual specificity protein kinase CLK1 (Homo sapiens, UniProt P49759). Briefly: Inhibition of recombinant human GST-tagged CLK1 catalytic domain (129 to 484 residues) expressed in Escherichia coli using GRSRSRSRSRSRSRSR as substrate incubated for 15 mins in presence of [gamma-32P]ATP. The method, boiled down: as §1
Data set [4] addresses Casein kinase II (Homo sapiens, UniProt P19784+P67870+P68400). In words: (§2) Inhibition of CK2 (unknown origin) using RRRDDDSDDD-NH2 as susbtrate incubated for 15 mins in presence of [gamma-32P]ATP. In kind it is protein-complex assay.
Data set [5] addresses T2, Dual specificity tyrosine-phosphorylation-regulated kinase 1A (Homo sapiens, UniProt Q13627). Briefly: Inhibition of recombinant human N-terminal His6-tagged DYRK1A catalytic domain expressed in Escherichia coli BL21(DE3) cells using KKISGRLSPIMTEQ-NH2 as substrate incubated for 15 mins in presence of [gamma-32P]ATP.
Data set [6] addresses Protein kinase C beta type (Homo sapiens, UniProt P05771). Briefly: Inhibition of PKCbeta (unknown origin) incubated for 15 mins in presence of [gamma-32P]ATP. The method, boiled down:
(§3)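 Purified recombinant kinase assayed with 100 μM ATP. Values averaged from at least two independent determinations.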

Data set [7] has as its target Epidermal growth factor receptor (Homo sapiens, UniProt P00533). Briefly: Inhibition of EGFR (unknown origin) incubated for 15 mins in presence of [gamma-32P]ATP. The method, boiled down: as §3
The target in data set [8] is Casein kinase II (Homo sapiens, UniProt P67870+P68400+P19784). Described as §2. The data set is classed as protein-complex assay.
Data set [9] in a line: Dissociation constant, pKa of compound. The data set is classed as physicochemical.
A short description of data set [10]: Growth inhibition of human U87MG cells after 4 days by MTT assay. In kind it is functional, cell-based, U-87MG ATCC. The following applies: U-87 MG, 96 h.
Data set [11] is described as follows: Half life in rat plasma at 1 uM by LC-MS/MS analysis. The data set is classed as ADME, cell-free. The method, boiled down:
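Pooled heparinized rat plasma incubated with 1 μM compound at 37 °C, sampled at 0, 5, 15, 30, 60 and 120 min. Reaction stopped with 5 volumes cold acetonitrile containing internal standard. Remaining compound quantified by LC-MS/MS. Half-life given as mean of two experiments.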

The next data set relates to Plasma. In words: Metabolic stability in rat plasma assessed as drug degradation at 1 uM after 120 mins by LC-MS/MS analysis. The data set is classed as ADME, cell-free. The following applies: 2 h. In outline:
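Compound (1 µM) in pooled heparinised rat plasma at 37 °C, sampled at 0, 5, 15, 30, 60 and 120 min. Reaction stopped with 5 volumes of cold acetonitrile containing internal standard. Remaining compound was measured by LC-MS/MS; means of two experiments.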

For data set [12], the target named is T2, Dual specificity tyrosine-phosphorylation-regulated kinase 1A. In words: Inhibition of tetracycline-inducible EGFP-DYRK1A (unknown origin) expressed in HEK293 cells coexpressing full length human EGFP-tau protein assessed as reduction in tau-Thr212 phosphorylation incubated overnight by immunoblotting assay. Background: A western blot detects proteins with antibodies after separation by electrophoresis.

Chain of Dual specificity protein kinase CLK1 (P49759 whole entry, the tested form may be a part): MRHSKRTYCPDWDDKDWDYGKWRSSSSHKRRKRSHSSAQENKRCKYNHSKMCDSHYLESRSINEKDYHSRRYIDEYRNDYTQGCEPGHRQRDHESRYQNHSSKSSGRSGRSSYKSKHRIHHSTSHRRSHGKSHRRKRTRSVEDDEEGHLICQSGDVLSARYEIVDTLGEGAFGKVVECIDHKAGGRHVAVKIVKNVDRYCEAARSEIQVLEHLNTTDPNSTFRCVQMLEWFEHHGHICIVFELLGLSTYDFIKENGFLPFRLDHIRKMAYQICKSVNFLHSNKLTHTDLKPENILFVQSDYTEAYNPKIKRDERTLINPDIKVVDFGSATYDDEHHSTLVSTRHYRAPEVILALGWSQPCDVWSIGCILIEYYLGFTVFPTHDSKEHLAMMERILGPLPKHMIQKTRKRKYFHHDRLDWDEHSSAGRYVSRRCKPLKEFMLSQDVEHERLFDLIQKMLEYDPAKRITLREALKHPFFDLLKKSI
Chain of Epidermal growth factor receptor (P00533 whole entry): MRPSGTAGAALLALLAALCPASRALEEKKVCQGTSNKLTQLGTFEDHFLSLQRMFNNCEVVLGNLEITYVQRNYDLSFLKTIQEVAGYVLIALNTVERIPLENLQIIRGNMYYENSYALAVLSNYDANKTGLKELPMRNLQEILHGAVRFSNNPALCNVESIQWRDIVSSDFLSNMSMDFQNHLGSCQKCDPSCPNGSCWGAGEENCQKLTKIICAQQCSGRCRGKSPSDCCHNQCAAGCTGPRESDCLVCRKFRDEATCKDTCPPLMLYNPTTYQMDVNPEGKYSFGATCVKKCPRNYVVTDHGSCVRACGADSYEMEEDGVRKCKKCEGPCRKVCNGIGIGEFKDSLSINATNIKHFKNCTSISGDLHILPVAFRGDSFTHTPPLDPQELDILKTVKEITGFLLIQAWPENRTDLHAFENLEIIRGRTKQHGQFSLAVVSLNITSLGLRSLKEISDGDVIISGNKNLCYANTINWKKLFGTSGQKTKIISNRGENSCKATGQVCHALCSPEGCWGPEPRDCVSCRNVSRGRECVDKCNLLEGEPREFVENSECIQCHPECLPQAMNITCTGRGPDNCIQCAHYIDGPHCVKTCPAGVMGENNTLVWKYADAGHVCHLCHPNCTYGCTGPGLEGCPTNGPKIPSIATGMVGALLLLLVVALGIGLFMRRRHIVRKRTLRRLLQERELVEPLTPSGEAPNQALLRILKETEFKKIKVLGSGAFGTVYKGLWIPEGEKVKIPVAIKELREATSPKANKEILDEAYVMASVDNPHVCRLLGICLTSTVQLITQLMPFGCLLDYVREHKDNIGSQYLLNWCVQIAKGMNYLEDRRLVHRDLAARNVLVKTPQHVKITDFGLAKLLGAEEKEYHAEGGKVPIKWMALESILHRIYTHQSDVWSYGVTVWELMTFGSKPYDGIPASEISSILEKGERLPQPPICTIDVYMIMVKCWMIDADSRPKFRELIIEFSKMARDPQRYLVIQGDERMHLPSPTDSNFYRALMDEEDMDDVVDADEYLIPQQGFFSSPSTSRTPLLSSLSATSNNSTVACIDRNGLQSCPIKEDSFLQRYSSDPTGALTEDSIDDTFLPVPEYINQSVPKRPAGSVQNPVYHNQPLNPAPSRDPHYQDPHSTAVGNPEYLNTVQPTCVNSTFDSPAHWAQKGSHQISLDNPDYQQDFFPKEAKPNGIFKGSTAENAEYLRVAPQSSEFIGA
Chain of Protein kinase C beta type (P05771 whole entry): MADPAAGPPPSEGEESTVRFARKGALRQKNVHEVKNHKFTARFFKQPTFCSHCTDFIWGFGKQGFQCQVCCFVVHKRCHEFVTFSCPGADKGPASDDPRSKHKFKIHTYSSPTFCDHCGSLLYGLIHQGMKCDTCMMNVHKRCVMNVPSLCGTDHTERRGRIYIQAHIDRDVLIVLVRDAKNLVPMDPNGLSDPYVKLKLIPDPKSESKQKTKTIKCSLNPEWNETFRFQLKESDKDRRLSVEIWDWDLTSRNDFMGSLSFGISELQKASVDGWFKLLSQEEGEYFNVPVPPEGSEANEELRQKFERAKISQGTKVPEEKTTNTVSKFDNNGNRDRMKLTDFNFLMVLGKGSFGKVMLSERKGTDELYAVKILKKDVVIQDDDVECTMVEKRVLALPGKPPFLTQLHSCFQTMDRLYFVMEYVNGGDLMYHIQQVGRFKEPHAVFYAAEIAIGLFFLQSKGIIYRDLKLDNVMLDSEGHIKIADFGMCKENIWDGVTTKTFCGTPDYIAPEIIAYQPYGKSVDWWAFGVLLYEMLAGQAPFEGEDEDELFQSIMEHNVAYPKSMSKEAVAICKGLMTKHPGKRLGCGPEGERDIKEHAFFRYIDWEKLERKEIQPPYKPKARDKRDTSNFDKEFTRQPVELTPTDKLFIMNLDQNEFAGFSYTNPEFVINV
Chain of Casein kinase II (Homo sapiens, UniProt P19784+P67870+P68400) (P67870 whole entry, the tested form may be a part): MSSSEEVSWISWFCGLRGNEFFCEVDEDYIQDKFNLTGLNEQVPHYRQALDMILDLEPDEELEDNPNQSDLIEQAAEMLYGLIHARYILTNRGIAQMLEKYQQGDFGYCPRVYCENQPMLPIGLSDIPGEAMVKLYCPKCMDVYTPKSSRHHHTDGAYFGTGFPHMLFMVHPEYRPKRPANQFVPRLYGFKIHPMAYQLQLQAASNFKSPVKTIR
Chain of Casein kinase II (Homo sapiens, UniProt P19784+P67870+P68400) (P68400 whole entry, the tested form may be a part): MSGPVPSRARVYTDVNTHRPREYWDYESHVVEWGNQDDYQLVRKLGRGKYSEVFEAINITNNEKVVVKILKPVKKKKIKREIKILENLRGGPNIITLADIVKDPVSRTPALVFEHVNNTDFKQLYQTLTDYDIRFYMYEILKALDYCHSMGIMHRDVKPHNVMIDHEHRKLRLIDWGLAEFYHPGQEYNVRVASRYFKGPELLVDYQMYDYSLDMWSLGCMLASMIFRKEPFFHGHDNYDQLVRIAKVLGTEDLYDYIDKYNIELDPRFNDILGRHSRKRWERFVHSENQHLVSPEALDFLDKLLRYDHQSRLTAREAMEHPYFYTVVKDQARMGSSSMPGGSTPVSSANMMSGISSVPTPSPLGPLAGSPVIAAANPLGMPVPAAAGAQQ
Chain of Casein kinase II (Homo sapiens, UniProt P19784+P67870+P68400) (P19784 whole entry, the tested form may be a part): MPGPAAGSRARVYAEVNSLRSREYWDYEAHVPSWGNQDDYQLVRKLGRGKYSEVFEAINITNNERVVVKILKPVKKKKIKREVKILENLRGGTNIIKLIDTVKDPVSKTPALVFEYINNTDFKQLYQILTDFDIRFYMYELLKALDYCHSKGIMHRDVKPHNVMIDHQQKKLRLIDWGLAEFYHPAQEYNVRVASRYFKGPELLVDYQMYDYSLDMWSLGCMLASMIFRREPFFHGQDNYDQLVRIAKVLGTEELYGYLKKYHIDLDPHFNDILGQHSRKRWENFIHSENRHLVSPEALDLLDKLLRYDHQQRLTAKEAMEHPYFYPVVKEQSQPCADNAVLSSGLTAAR
Chain of Dual specificity tyrosine-phosphorylation-regulated kinase 1B (Q9Y463 whole entry, the tested form may be a part): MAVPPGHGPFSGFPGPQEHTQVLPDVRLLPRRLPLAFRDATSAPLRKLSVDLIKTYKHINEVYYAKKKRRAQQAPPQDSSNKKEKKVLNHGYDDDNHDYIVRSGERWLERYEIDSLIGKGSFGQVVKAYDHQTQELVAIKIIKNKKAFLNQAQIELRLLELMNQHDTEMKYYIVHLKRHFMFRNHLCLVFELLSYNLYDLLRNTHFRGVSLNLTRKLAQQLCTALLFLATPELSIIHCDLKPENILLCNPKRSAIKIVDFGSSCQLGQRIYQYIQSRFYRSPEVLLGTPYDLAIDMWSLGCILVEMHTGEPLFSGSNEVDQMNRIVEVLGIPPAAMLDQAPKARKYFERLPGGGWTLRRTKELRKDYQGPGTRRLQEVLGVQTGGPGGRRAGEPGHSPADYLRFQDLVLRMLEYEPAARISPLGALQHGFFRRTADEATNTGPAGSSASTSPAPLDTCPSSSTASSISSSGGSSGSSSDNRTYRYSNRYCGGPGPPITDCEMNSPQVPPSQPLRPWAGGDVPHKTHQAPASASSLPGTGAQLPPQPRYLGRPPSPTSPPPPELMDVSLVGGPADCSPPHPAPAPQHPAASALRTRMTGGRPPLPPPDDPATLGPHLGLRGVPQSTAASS
Chain of Casein kinase II (Homo sapiens, UniProt P67870+P68400+P19784) (P67870 whole entry): as the sequence (P67870 whole entry, the tested form may be a part) above
Chain of Casein kinase II (Homo sapiens, UniProt P67870+P68400+P19784) (P68400 whole entry): as the sequence (P68400 whole entry, the tested form may be a part) above
Chain of Casein kinase II (Homo sapiens, UniProt P67870+P68400+P19784) (P19784 whole entry): as the sequence (P19784 whole entry, the tested form may be a part) above

As usually defined, the IC50 is the concentration that inhibits the measured activity by half. `O=C1OCC/C1=C\c1ccc2c(c1)CCCO2`: the IC50 in data set [1] (read-out: IC50) was more than 10000 nM; in [2], 6700 nM; in data set [3], 3900 nM; on Casein kinase II [4], more than 10000 nM; in [5], 930 nM; in data set [6], “Not Active”. For the same compound, the IC50 in data set [7] (read-out: IC50) was more than 10000 nM.
The term pKa denotes the negative logarithm of the acid dissociation constant. Low values mean a group that gives up its proton readily, high ones a group that holds its proton tightly. Regarding `COc1ccc(/C=C2\NC(=O)NC2=O)cc1`, the IC50 result is “Not Active” in data set [1]; more than 10000 nM in [2]; 10000 nM in data set [3]; “Not Active” at Casein kinase II [8]; 6400 nM in [5]; “Not Active” in [6]. Besides, in [9], the pKa worked out at 8.9.
Consider `COc1ccc(/C=C2\NC(=O)SC2=O)cc1`, for which the IC50 in data set [1] (read-out: IC50) was 9200 nM; in data set [2] it was 5200 nM; in data set [3] it was 3600 nM; at Casein kinase II [4], 170 nM; in data set [5] it was 1300 nM; in [6], “Not Active”. Besides, in data set [7], the IC50 entry is on record as “Not Active”.
As to `COc1ccc(/C=C2/SC(=S)NC2=O)cc1`, the IC50 in [1] (read-out: IC50) was more than 10000 nM; in [10], 9500 nM; in [2], 1500 nM; in [3], 5700 nM; on Casein kinase II [4], 220 nM; in data set [5], 250 nM. Moreover, the IC50 entry in data set [6] and in data set [7] was “Not Active” throughout. In [9], this compound came in with a pKa of 5.8.
Turning to `COc1ccc2c(c1)[nH]c1c(C)nccc12` [HARMINE], in [10], 7200 nM corresponded to half-maximal inhibition (IC50).
`O=C1OCC/C1=C\c1ccc2c(c1)OCCO2`: the IC50 in data set [1] (read-out: IC50) is 2040 nM; in data set [2] it was 4290 nM; in data set [3], more than 10000 nM; at Casein kinase II [4], more than 10000 nM; in data set [5] it was 880 nM; in data set [6], “Not Active”. In addition, the IC50 in [7] (read-out: IC50) is more than 10000 nM.
Usually half-life stands for the time needed for the level to fall by half in the phase considered. On to `CCOC(=O)[C@H](Cc1ccccc1)NC(C)=O`, for which the half-life at 1 µM in data set [11] is less than 0.0833 h.
Turning to `CC1C/C(=C\c2ccc3ncsc3c2)C(=O)O1` (stereo not drawn), the IC50 in data set [1] (read-out: IC50) is more than 10000 nM; in data set [2] it was 1680 nM; in [3], 170 nM; on Casein kinase II [4], more than 10000 nM; in data set [5], 1080 nM; in [6] it was “Not Active”. In addition, the IC50 in data set [7] (read-out: IC50) is more than 10000 nM.
For the compound `O=C1OCC/C1=C\c1ccc2c(c1)OCO2`, the IC50 in [1] (read-out: IC50) is 990 nM; in [2], 2630 nM; in [3], more than 10000 nM; at Casein kinase II [4], more than 10000 nM; in [5], 600 nM; in data set [6], “Not Active”. Also, in data set [7] (read-out: IC50), the IC50 was more than 10000 nM.
`O=C1NC(=S)S/C1=C\c1ccc2c(c1)CCO2`: the IC50 in data set [1] (read-out: IC50) was found to be 1000 nM; in [10], 5600 nM; in data set [2], 300 nM; in data set [3], 500 nM; at Casein kinase II [4], 100 nM; in data set [5] it was 100 nM. The IC50 in data set [6] (read-out: IC50) and in [7] (read-out: IC50) was more than 10000 nM throughout.
`COc1ccc(/C=C2\CC(C)OC2=O)cc1` (stereo not drawn): the IC50 result was “Not Active” in data set [1]; 10500 nM in data set [2]; 4370 nM in data set [3]; more than 10000 nM at Casein kinase II [4]; 1200 nM in data set [5]; “Not Active” in [6].
Consider `COc1ccc(/C=C2\CCCOC2=O)cc1`, for which the IC50 was more than 10000 nM in [1] (read-out: IC50); 5800 nM in [2]; 7520 nM in data set [3]; more than 10000 nM on Casein kinase II [4]; 1100 nM in data set [5]; “Not Active” in data set [6]. Also, the IC50 entry in [7] is “Not Active”.
On to `COc1ccc(/C=C2\CC(=O)NC2=O)cc1`, for which the IC50 in data set [5] was more than 10000 nM.
Regarding `COc1ccc([C@@H]2Sc3ccccc3N(CCN(C)C)C(=O)[C@@H]2OC(C)=O)cc1` [DILTIAZEM], the half-life at 1 µM in data set [11] amounted to 2.08 h.
As for `O=C1OCC/C1=C\c1ccc2c(c1)CCO2`, the Stability result with Plasma is “Stable”. Further, the IC50 in [1] (read-out: IC50) is 820 nM; in data set [2] it was 2170 nM; in data set [3], more than 10000 nM; at Casein kinase II [4], more than 10000 nM; in [5], 960 nM; in data set [6], “Not Active”. Also, the IC50 in data set [7] (read-out: IC50) is more than 10000 nM. The compound also showed a half-life at 1 µM in data set [11] of more than 2 h.
Take `O=C1NC(=S)N/C1=C\c1ccc2ncsc2c1`: the half-maximal inhibitory concentration (IC50) is 1500 nM in [1] (read-out: IC50); 900 nM in data set [2]; 20 nM in data set [3]; 2400 nM on Casein kinase II [4]; 700 nM in [5]; more than 10000 nM in data set [6] (read-out: IC50). Also, in data set [7] (read-out: IC50), the half-inhibitory concentration (IC50) is more than 10000 nM.
With `O=C1NC(=O)/C(=C/c2ccc3nccnc3c2)S1`, the IC50 came out at 100 nM in data set [1] (read-out: IC50); 320 nM in data set [10]; 80 nM in [2]; 70 nM in data set [3]; 20 nM on Casein kinase II [4]; 1600 nM in [12]. The figures for the IC50 in data set [5], in data set [6] and in [7] (read-out: IC50) were 30 nM, “Not Active” and more than 10000 nM, respectively.
For the compound `COc1ccc(/C=C2\CCOC2=O)cc1`, the IC50 in data set [1] (read-out: IC50) is more than 10000 nM; in data set [2] it was 3800 nM; in data set [3], more than 10000 nM; on Casein kinase II [8] it was “Not Active”; in [5], 1810 nM; in data set [6] it was “Not Active”. In addition, in data set [7], the IC50 result is “Not Active”.

These data come from ChEMBL document CHEMBL3774321, “Systematic diversification of benzylidene heterocycles yields novel inhibitor scaffolds selective for Dyrk1A, Clk1 and CK2” (Eur J Med Chem, 2016).
